The values below come from paper PMC4887403 (Bioorganic & medicinal chemistry letters, 2016).

Where only a bound is given, the exact number is not on record here.

For data set [1], the system named is asexual parasites of the chloroquine-sensitive 3D7 strain of P. falciparum. Put plainly: asexual blood stage assay. The conditions noted are these: Plasmodium falciparum, 3D7, read-out: asexual activity (IC50, text). It is filed as cell-based. Summed up:
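Asexual blood-stage parasites of chloroquine-sensitive P. falciparum 3D7 are tested with test compound in an 11-point dose-response, in duplicate. Each run includes a positive control and a DMSO negative control.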

The test system of the next data set is HepG2 cells. The experiment in a line: HepG2 cell viability. The conditions noted are these: highest concentration tested 46 µM. The format is cell-based. Summed up: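 HepG2 cells are incubated with test compound to measure general cytotoxicity as cell viability. The assay uses an 11-point dose-response in duplicate, with a positive control and a DMSO negative control.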

The subject of another data set is malaria transmission. The conditions noted are these: mouse model; cited from earlier work.

On to `Cn1c(=O)n(-c2cccc(C(F)(F)F)c2)c2c3cc(-c4ccc(N)cc4)ccc3ncc21` [Compound 35], for which, in data set [1], the IC50 (usually the concentration at which inhibition is half-maximal) is less than 100 nM.
For the compound `Cn1c(=O)n(-c2ccc(C#N)cc2)c2c3cc(-c4ccc(N)nc4)ccc3ncc21` [Compound 60], the “HepG2 cytotoxicity” value in the data set on HepG2 cells is “no measurable HepG2 cytotoxicity”.
Turning to `Cn1c(=O)n(-c2cccc(C(F)(F)F)c2)c2c3cc(-c4cccc(N)c4)ccc3ncc21` [Compound 37], the IC50 in data set [1] is less than 100 nM.
As to `Nc1ccc(-c2ccc3ncc4ccc(=O)n(-c5cccc(C(F)(F)F)c5)c4c3c2)cn1` [Torin 2], the “efficacy for blocking malaria transmission” value in the data set with malaria transmission is given as “efficacy for blocking malaria transmission in a mouse model”.
